Assay results from ChEMBL document CHEMBL4270576, “Discovery of a benzenesulfonamide-based dual inhibitor of microsomal prostaglandin E2 synthase-1 and 5-lipoxygenase that favorably modulates lipid mediator biosynthesis in inflammation” (Eur J Med Chem, 2018).
The source made the active and inactive calls. No cut-off for these calls is given here.

What was measured:
[1] = molecular target: T1, Polyunsaturated fatty acid lipoxygenase ALOX12 (Homo sapiens) (UniProt P18054); experiment: Modulation of 12-LO-mediated 12-HETE level in human M2 macrophages derived from IL4-polarized human monocyte derived macrophages at 3 uM preincubated for 15 mins followed by Escherichia coli (O6:K2:H1) challenge for 90 mins by LC-MS/MS analysis
T1 sequence (whole entry): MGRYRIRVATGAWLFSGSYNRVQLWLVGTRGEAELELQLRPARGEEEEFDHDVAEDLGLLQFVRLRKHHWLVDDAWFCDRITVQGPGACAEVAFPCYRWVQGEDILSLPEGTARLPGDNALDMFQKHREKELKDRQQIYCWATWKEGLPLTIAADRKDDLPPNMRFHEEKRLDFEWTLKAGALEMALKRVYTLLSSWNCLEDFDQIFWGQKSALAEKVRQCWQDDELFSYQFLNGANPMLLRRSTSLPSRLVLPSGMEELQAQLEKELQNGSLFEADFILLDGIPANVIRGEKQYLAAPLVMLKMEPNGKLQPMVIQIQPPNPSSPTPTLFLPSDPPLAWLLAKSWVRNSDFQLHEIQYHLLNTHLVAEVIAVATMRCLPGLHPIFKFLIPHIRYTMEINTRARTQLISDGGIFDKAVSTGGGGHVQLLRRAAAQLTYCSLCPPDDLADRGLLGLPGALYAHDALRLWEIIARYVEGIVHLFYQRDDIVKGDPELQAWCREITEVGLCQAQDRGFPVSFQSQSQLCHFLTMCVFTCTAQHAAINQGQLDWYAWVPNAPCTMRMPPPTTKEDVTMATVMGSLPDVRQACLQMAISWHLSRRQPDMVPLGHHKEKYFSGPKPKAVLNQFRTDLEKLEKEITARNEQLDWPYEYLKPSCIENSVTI
Procedure, shortened: (§1)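 Monocytes differentiated 6 days with M-CSF (20 ng/ml), then polarized 48 h with IL-4 20 ng/ml (M2). Cells (2 × 10^6) in PBS/1 mM CaCl2 pre-incubated 15 min at 37 °C with 3 µM compound or 0.1% DMSO, then challenged with E. coli O6:K2:H1 (1:50) for 90 min. Lipid mediators extracted by SPE with deuterated internal standards and quantified by UPLC-MS/MS as % of vehicle.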

[2] = organism: Homo sapiens; experiment: Modulation of LO-mediated MaR1 level in human M2 macrophages derived from IL4-polarized human monocyte derived macrophages at 3 uM preincubated for 15 mins followed by Escherichia coli (O6:K2:H1) challenge for 90 mins by LC-MS/MS analysis; procedure, shortened: as §1
[3] = molecular target: T2, Polyunsaturated fatty acid 5-lipoxygenase (Homo sapiens) (UniProt P09917); experiment: Inhibition of recombinant human 5-LO expressed in Escherichia coli BL21 (DE3) using 2.5 to 80 uM arachidonic acid as substrate […] followed by CaCl2 and substrate addition measured after 10 mins by RP-HPLC analysis
T2 sequence (whole entry): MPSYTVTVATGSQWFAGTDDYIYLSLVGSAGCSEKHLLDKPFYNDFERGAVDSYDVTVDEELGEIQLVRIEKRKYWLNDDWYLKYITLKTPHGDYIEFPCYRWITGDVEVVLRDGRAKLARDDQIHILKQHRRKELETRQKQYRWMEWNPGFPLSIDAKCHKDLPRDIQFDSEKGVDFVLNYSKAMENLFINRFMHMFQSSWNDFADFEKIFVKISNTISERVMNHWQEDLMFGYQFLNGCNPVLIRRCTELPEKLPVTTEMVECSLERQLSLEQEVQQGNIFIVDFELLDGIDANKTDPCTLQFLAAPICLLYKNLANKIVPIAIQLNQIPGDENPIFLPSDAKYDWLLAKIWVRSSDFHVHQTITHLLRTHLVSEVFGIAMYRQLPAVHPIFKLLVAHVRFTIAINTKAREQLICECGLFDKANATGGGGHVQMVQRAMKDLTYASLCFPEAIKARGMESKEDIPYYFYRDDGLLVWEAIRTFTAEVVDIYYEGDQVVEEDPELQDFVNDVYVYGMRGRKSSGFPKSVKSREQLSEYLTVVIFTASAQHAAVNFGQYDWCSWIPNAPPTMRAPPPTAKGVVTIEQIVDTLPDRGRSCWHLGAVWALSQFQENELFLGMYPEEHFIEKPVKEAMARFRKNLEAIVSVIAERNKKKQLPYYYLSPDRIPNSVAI

[4] = tested on: Macrophage cell line; experiment: Modulation of 4-HDHA level in human M2 macrophages derived from IL4-polarized human monocyte derived macrophages at 3 uM preincubated for 15 mins followed by Escherichia coli (O6:K2:H1) challenge for 90 mins by LC-MS/MS analysis; assay type: functional; procedure, shortened: as §1

Activity [1]: 151%
Activity [2]: 141%
inhibition [3]: Active
SMILES: O=C(O)c1ccc(N(Cc2cccc(OCc3ccccc3)c2)S(=O)(=O)c2ccc(-c3ccccc3)cc2)cc1
Activity [4]: 86%
